Data published in ChEMBL document CHEMBL4396915, “Synthesis of new thiazolyl-pyrazolyl-1,2,3-triazole derivatives as potential antimicrobial agents” (2019).
Converted amounts (≈) assume the structure as drawn. The source made the active and inactive calls. No cut-off for these calls is given here.

How the values were obtained:
Candida albicans [1] = assay: Antifungal activity against Candida albicans NCIM 3100 assessed as zone of inhibition at 80 ug/well incubated for 48 to 72 hrs by agar well diffusion method; assay type: functional; settings: read-out: IZ
In short: (§1)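 Fungi kept on potato dextrose agar slants and grown in potato dextrose broth. 500 microlitres of 48-72 h spore suspension swabbed onto Mueller Hinton agar. Compounds in DMSO loaded into 5 mm wells, with a DMSO vehicle plate and fluconazole/ravuconazole positive-control plate. Incubated 48-72 h at 30 C. Clear zone measured in mm, mean of five replicates.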

Aspergillus niger [2] = assay: Antifungal activity against Aspergillus niger NCIM 504 assessed as inhibition of fungal growth incubated for 48 to 72 hrs by broth microdilution susceptibility method; assay type: functional
In short: (§2)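 Tube micro-dilution in Sabouraud liquid medium. Stocks were made in DMSO and serially diluted twofold in broth to final […]. Tubes inoculated with organisms grown in potato dextrose broth and held 48-72 h at 30 C. MIC is the lowest concentration with no growth. DMSO and uninoculated-media controls were included, in triplicate.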

Aspergillus niger [3] = assay: Antifungal activity against Aspergillus niger NCIM 504 assessed as zone of inhibition at 80 ug/well incubated for 48 to 72 hrs by agar well diffusion method; assay type: functional; settings: for zone of inhibition at 80 µg/disc: read-out: IZ; in short: as §1
Candida albicans [4] = assay: Antifungal activity against Candida albicans NCIM 3100 assessed as inhibition of fungal growth incubated for 48 to 72 hrs by broth microdilution susceptibility method; assay type: functional; in short: as §2
Rhodotorula glutinis [5] = assay: Antifungal activity against Rhodotorula glutinis NCIM 3168 assessed as inhibition of fungal growth incubated for 48 to 72 hrs by broth microdilution susceptibility method; assay type: functional; in short: as §2
Aspergillus niger [6] = assay: Inhibition of CYP51 in Aspergillus niger NCIM 504 cells assessed as ergosterol synthesis measured per gram wet weight at 31.5 ug/ml incubated for 72 hrs by spectrophotometric analysis (reference value: 0.0000290836%); set-up: scale not given: the % may be the effect or the level left
In short: (§3)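 A. niger inoculated into potato dextrose broth with compound, untreated control, shaken 72 h at 37 C. Cells centrifuged, washed and pellet wet weight taken. Saponified in 25% alcoholic KOH 1 h at 85 C, then sterols extracted into n-heptane. Extract diluted fivefold in ethanol and scanned at 240-300 nm. Ergosterol computed as % of wet weight from A281.5 and A230, in duplicate.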

Escherichia coli = assay: Antibacterial activity against Escherichia coli NCIM 2574 assessed as zone of inhibition at 80 ug/well incubated for 24 to 48 hrs by agar well diffusion method; assay type: functional; settings: for zone of inhibition at 80 µg/disc: read-out: IZ
In short: (§4)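 Strains from NCIM kept on nutrient agar slants at 4 C and grown overnight at 37 C in nutrient broth. 500 microlitres of 24-48 h culture swabbed onto nutrient agar. Compounds in DMSO loaded into 5 mm wells, with a DMSO vehicle plate and streptomycin reference. Incubated 24-48 h at 37 C. Zone of inhibition measured in mm and averaged over 4 replicates.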

Rhodotorula glutinis [7] = assay: Antifungal activity against Rhodotorula glutinis NCIM 3168 assessed as zone of inhibition at 80 ug/well incubated for 48 to 72 hrs by agar well diffusion method; assay type: functional; settings: read-out: IZ; in short: as §1
Proteus mirabilis = assay: Antibacterial activity against Proteus mirabilis NCIM 2388 assessed as zone of inhibition at 80 ug/well incubated for 24 to 48 hrs by agar well diffusion method; assay type: functional; in short: as §4
[8] = tested on: Staphylococcus epidermidis; assay: Antibacterial activity against Staphylococcus albus NCIM 2178 assessed as zone of inhibition at 80 ug/well incubated for 24 to 48 hrs by agar well diffusion method; assay type: functional; settings: read-out: IZ; in short: as §4
Aspergillus niger [9] = assay: Inhibition of CYP51 in Aspergillus niger NCIM 504 cells assessed as decrease in ergosterol biosynthesis at 31.5 ug/ml incubated for 72 hrs by spectrophotometric analysis; in short: as §3

Compound | MIC (Aspergillus niger [2]) [µg/mL] | MIC (Candida albicans [4]) | MIC (Rhodotorula glutinis [5]) [µg/mL] | Activity (Aspergillus niger [6]) [%] | inhibition (Aspergillus niger [9]) | zone of inhibition at 80 µg/disc (Candida albicans [1]) [mm] | zone of inhibition at 80 µg/disc (Aspergillus niger [3]) [mm] | zone of inhibition at 80 µg/disc (Escherichia coli) [mm] | zone of inhibition at 80 µg/disc (Rhodotorula glutinis [7]) [mm] | inhibition zone (IZ) (Proteus mirabilis) | zone of inhibition at 80 µg/disc [8] [mm] | inhibition zone (IZ) (Aspergillus niger [3]) | inhibition zone (IZ) (Escherichia coli)
Cc1nc(-c2ccc(F)cc2)sc1-c1nn(-c2ccccc2)cc1-c1cn(Cc2ccccc2)nn1 | 31.2 (≈ 63.4 µM) | 125 µg/mL (≈ 254 µM) | 62.5 (≈ 127 µM) | 0 | Active | 16.2 | 15.8 | 11.8 | 16 | inactive | 12.2 | – | –
Cc1ccc(Cn2cc(-c3cn(-c4ccccc4)nc3-c3sc(-c4ccc(F)cc4)nc3C)nn2)cc1 | 31.2 (≈ 61.7 µM) | inactive | 62.5 (≈ 123 µM) | 0 | Active | 12.2 | 13 | 9.6 | 16.2 | inactive | 13.7 | – | –
Cc1ccc(-c2nc(C)c(-c3nn(-c4ccccc4)cc3-c3cn(Cc4ccccc4)nn3)s2)cc1 | 62.5 (≈ 128 µM) | 125 µg/mL (≈ 256 µM) | 125 (≈ 256 µM) | – | – | 15.8 | – | – | 18.4 | inactive | 11.2 | inactive | inactive

More lines, in order of falling MIC (Aspergillus niger [2]), values ahead:

MIC (Aspergillus niger [2]) [µg/mL] | MIC (Candida albicans [4]) | MIC (Rhodotorula glutinis [5]) [µg/mL] | Activity (Aspergillus niger [6]) [%] | inhibition (Aspergillus niger [9]) | Compound | zone of inhibition at 80 µg/disc (Candida albicans [1]) [mm] | zone of inhibition at 80 µg/disc (Aspergillus niger [3]) [mm] | zone of inhibition at 80 µg/disc (Escherichia coli) [mm] | zone of inhibition at 80 µg/disc (Rhodotorula glutinis [7]) [mm] | inhibition zone (IZ) (Proteus mirabilis) | zone of inhibition at 80 µg/disc [8] [mm] | inhibition zone (IZ) (Aspergillus niger [3]) | inhibition zone (IZ) (Escherichia coli)
31.2 (≈ 61.2 µM) | 125 µg/mL (≈ 245 µM) | 62.5 (≈ 122 µM) | 0 | Active | Cc1nc(-c2ccc(F)cc2)sc1-c1nn(-c2ccccc2)cc1-c1cn(Cc2ccc(F)cc2)nn1 | 12.8 | 11 | 12.2 | 13.3 | inactive | 11.8 | – | –
31.2 (≈ 62.2 µM) | 62.5 µg/mL (≈ 124 µM) | 125 (≈ 249 µM) | 0 | Active | Cc1ccc(Cn2cc(-c3cn(-c4ccccc4)nc3-c3sc(-c4ccc(C)cc4)nc3C)nn2)cc1 | 13 | – | 10.2 | 22.3 | inactive | 14.4 | inactive | –
31.2 (≈ 59.7 µM) | inactive | 62.5 (≈ 119 µM) | 0 | Active | Cc1ccc(-c2nc(C)c(-c3nn(-c4ccccc4)cc3-c3cn(Cc4ccc(Cl)cc4)nn3)s2)cc1 | 10 | 16 | 13.6 | 19 | inactive | 12 | – | –
